The EternaBench riboswitch data

Test system: MS2 coat protein
Assay: apparent Kd, MS2 coat protein; higher = weaker binding; RNA-MaP array; FMN 200 µM where present
Method in brief: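 The apparent Kd is reported as the median of filtered per-cluster binding-curve fits. To get these curves, designs transcribed by stalled E. coli RNA polymerase on Illumina sequencing-chip clusters were titrated with SNAP-549-labelled MS2 coat protein from 0.7 or 1.5 nM, doubling to 3 µM. Titrations were run without and then with constant ligand in 100 mM Tris-HCl pH 7.5, 80 mM KCl, 4 mM MgCl2, BSA, DTT, yeast tRNA and Tween-20, and green signal was normalised to red-channel RNA signal and control-cluster median Fmax.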

[1] = designed as: OFF switch for flavin mononucleotide, no ligand
[2] = ligand present: flavin mononucleotide, designed as: OFF switch for flavin mononucleotide
[3] = designed as: ON switch for flavin mononucleotide, no ligand
[4] = ligand present: flavin mononucleotide, designed as: ON switch for flavin mononucleotide

Sequence: GUAAACCGGUGAGGAUAUUUAUAAUAGAGCUUUAUGAUAUACAUGAGGAUCACCCAUGUUACUUUAAAGAAGGCAUCGGAAAUG
- apparent Kd [1]: 21.4 nM
- apparent Kd [2]: 17.2 nM

Sequence: GUACCAUAUGAGAAGGCGAUCAUGAAACAUGAUCGAGGAUAUCAUGAAAACAUGAGGAUCACCCAUGUAUGGGUAUUAAGGUAC
- apparent Kd [3]: 61.4 nM
- apparent Kd [4]: 23.7 nM

Sequence: GUACGGAAGGAGAAGGGCUAGGAGGUCCAGCUUAUGUGUGUUGCAACAUGAGGAUCACCCAUGUAGCAGGAUAUCCUUUGUACA
- apparent Kd [1]: 45.7 nM
- apparent Kd [2]: 265 nM

Sequence: GUACUCAUGUAAGGAUAUGCAGCCGUUUCGGCUGCAGAAGGUACUAUAAUACAUGAGGAUCACCCAUGUCUCUCGCAUUGCGAG
- apparent Kd [3]: 465 nM
- apparent Kd [4]: 98.4 nM

Sequence: GUACUGAAGCCUUGCUUUAGUCGUACAUGAGGAUCACCCAUGUAGGAUAUGGUAGGCUUUGCUUACUAGAAGGAUAGAGUGAUC
- apparent Kd [1]: 56.1 nM
- apparent Kd [2]: 34 nM

Sequence: GUACUGAGGCUUUGCUUUAGUCGUACAUGAGGAUCACCCAUGUAGGAUAUGGUAGGCUUUGCUUACCAGAAGGACAGAGUGAUC
- apparent Kd [1]: 168 nM
- apparent Kd [2]: 85.7 nM

Sequence: GUACUUGUGCAGAAGGGCAUUGAAUUAGGUUUUUAGGUUGAUCAGAAAUGCAGGAUAUGUUAAACAUGAGGAUCACCCAUGUAC
- apparent Kd [3]: 66.3 nM
- apparent Kd [4]: 13.7 nM

Sequence: GUAGAGAUUACAUGAGGAUCACCCAUGUCAGAACGGGUAAUCAGAAGGUAUUAUUAGAGAGAGGGUAAGGAUAUGAUUUUUUAU
- apparent Kd [3]: 634 nM
- apparent Kd [4]: 438 nM

Sequence: GUAGAUAGAUAGAAGGUAUGGUAUUAGAUUAAAUAAGGAUAUAUGAACAUGAGGAUCACCCAUGUAUUAUGGGAUAGAUAGACU
- apparent Kd [3]: 228 nM
- apparent Kd [4]: 153 nM

Sequence: GUAGCAUACAGAGGAUAUUCAAAACCGGAAACGGACAUGAGGAUCACCCAUGUGGCGAAAGCCAGGGAGAAGGCUGAAUGCUAC
- apparent Kd [3]: 32.8 nM
- apparent Kd [4]: 14.8 nM

Sequence: GUAGCAUACCGAGGAUAUUCACCGGAAAACCGGACAUGAGGAUCACCCAUGUGGCGAAAGCCUUGGGAGAAGGCGGAAUGCUAC
- apparent Kd [3]: 135 nM
- apparent Kd [4]: 19.9 nM

Sequence: GUAGCAUACCGAGGAUAUUCAGGGAAUAAAUAAACAUGAGGAUCACCCAUGUGGCGAAAGCCUAGGGAGAAGGCGGAAUGCUAC
- apparent Kd [3]: 83.6 nM
- apparent Kd [4]: 21.5 nM

Sequence: GUAGCAUACCGAGGAUAUUCAGGGCGUGGAUAAACAUGAGGAUCACCCAUGUGGCGAAAGCCUAGGGAGAAGGCGGAAUGCUAC
- apparent Kd [3]: 21.5 nM
- apparent Kd [4]: 16.3 nM

Sequence: GUAGCAUACCGAGGAUAUUCAGGGCGUGGUUAAACAUGAGGAUCACCCAUGUGGCGAAAGCCUAGGGAGAAGGCGGAAUGCUAC
- apparent Kd [3]: 28.7 nM
- apparent Kd [4]: 22.5 nM

Sequence: GUAGCAUACCGAGGAUAUUCAUAUAAUAAAUAAACAUGAGGAUCACCCAUGUGGCGAAAGCCUAGGGAGAAGGCGGAAUGCUAC
- apparent Kd [3]: 240 nM
- apparent Kd [4]: 22.6 nM

Sequence: GUAGCAUACCGAGGAUAUUCAUUACAUGAGGAUCACCCAUGUUUUAUAGGCCGAUUACGGCCUUGGGAGAAGGCGGAAUGCUAC
- apparent Kd [3]: 14.8 nM
- apparent Kd [4]: 11.1 nM

Sequence: GUAGCAUACCGAGGAUAUUCUAACCGGAAACGGACAUGAGGAUCACCCAUGUGGCGAAAGCCUUGGGAGAAGGCGGAAUGCUAC
- apparent Kd [3]: 12.3 nM
- apparent Kd [4]: 12.8 nM

Sequence: GUAGCAUACCGAGGAUAUUCUUAUAAUAAAUAAACAUGAGGAUCACCCAUGUGGCGAAAGCCAAGGGAGAAGGCGGAAUGCUAC
- apparent Kd [3]: 87.7 nM
- apparent Kd [4]: 20.1 nM

Sequence: GUAGCAUAGGCAGGAUAUUCAUAUAAUAAAUAAACAUGAGGAUCACCCAUGUGGCGAAAGCCUUGGGAGAAGGGCCAAUGCUAC
- apparent Kd [3]: 933 nM
- apparent Kd [4]: 60.9 nM

Sequence: GUAGCUACAUGAGGAUCACCCAUGUAGGAUAUCGCUAUUGUAAUCAUGUUACAUGAUUACAAUAGCGAGAAGGACGUGUGCUAC
- apparent Kd [1]: 9.03 nM
- apparent Kd [2]: 10.4 nM

Sequence: GUAGCUACAUGAGGAUCACCCAUGUAGGAUAUCGCUAUUGUAAUCAUGUUACAUGAUUACAAUAGCGAGAAGGACGUUAGCUAC
- apparent Kd [1]: 6.5 nM
- apparent Kd [2]: 7.16 nM

Sequence: GUAGCUAUCGGAGGAUAUUCAUACCGGAAACGGACAUGAGGAUCACCCAUGUGGCGAAAGCCUUGGGAGAAGGCCGAUCGCUAC
- apparent Kd [3]: 239 nM
- apparent Kd [4]: 8.45 nM
